Measured values as given in ChEMBL document CHEMBL1138187, “2-(2-Thienyl)-5,6-dihydroxy-4-carboxypyrimidines as inhibitors of the hepatitis C virus NS5B polymerase: discovery, SAR, modeling, and mutagenesis” (J Med Chem, 2006).

Legend:
[1] = Lipophilicity as measured by LogD at pH 7.4; format: physicochemical; settings: buffer
[2] = target: T1, RNA-directed RNA polymerase (Hepacivirus hominis, UniProt O39930); test: Inhibitory activity against HCV 3a BK NS5B deltaC21 RNA polymerase
[3] = target: T1, RNA-directed RNA polymerase; test: Inhibitory activity against HCV 1b BK NS5B deltaC55 RNA polymerase; design: species or system Hepatitis C virus subtype 1b
In short: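 Purified HCV 1b-BK NS5B∆C55 (residues 1-536) expressed in E. coli BL21(DE3). Polymerase activity read on a homopolymeric template RNA at pH 7.4. IC50 is the average of at least three independent determinations; standard deviations within 30% of the average.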

[4] = Dissociation constant, pKa of the compound; format: physicochemical
[5] = target: T1, RNA-directed RNA polymerase; test: Inhibitory activity against HCV 1b BK NS5B deltaC55 RNA polymerase involving manganese chelation; design: species or system Hepatitis C virus subtype 1b
In short: (§1)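 HCV 1b-BK NS5B∆C55 (residues 1-536) from E. coli BL21(DE3), assayed on a homopolymeric template RNA with either Mg or Mn as the divalent metal ion. IC50 taken under each metal.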

[6] = target: T1, RNA-directed RNA polymerase; test: Inhibitory activity against HCV 1b BK NS5B deltaC21 RNA polymerase; design: species or system Hepatitis C virus subtype 1b
In short: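 HCV 1b-BK NS5B∆C21 (residues 1-570), expressed in E. coli BL21(DE3) and purified; polymerase activity measured on a homopolymeric template RNA; IC50 read-out.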

[7] = target: T1, RNA-directed RNA polymerase; test: Inhibitory activity against HCV 2a BK NS5B deltaC21 RNA polymerase; design: species or system Hepatitis C virus subtype 2a
[8] = target: T1, RNA-directed RNA polymerase; test: Inhibitory activity against HCV 1b BK NS5B deltaC55 RNA polymerase involving magnesium chelation; design: species or system Hepatitis C virus subtype 1b; in short: as §1
Hepatitis C virus = test: Inhibition of subgenomic HCV RNA replication in Huh-7 cells (replicon assay)
[9] = target: T1, RNA-directed RNA polymerase; test: Inhibitory activity against HCV 1b BK NS5B RNA polymerase; design: species or system Hepatitis C virus subtype 1b
In short: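 Purified HCV 1b-BK NS5B∆C55 (residues 1-536), expressed in E. coli BL21(DE3), assayed with a homopolymeric template RNA at pH 7.4 with Mg as metal ion; IC50 taken as the average of at least three independent determinations.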

[10] = target: RNA-directed RNA polymerase (Hepacivirus hominis, UniProt O39930, DELTAC55/R158M); test: Inhibitory activity against HCV 1b BK NS5B deltaC55-R158M mutant RNA polymerase; design: species or system Hepatitis C virus subtype 1b
In short: (§2)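 HCV 1b-BK NS5B∆C55 (residues 1-536) carrying R158M or R158K, expressed in E. coli BL21(DE3) and purified. Polymerase run on a homopolymeric template RNA with UTP as substrate; IC50 and UTP Km measured in duplicate.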

[11] = target: RNA-directed RNA polymerase (Hepacivirus hominis, UniProt O39930, DELTAC55/R158K); test: Inhibitory activity against HCV 1b BK NS5B deltaC55-R158K mutant RNA polymerase; design: species or system Hepatitis C virus subtype 1b; in short: as §2
Homo sapiens = species: Homo sapiens; test: Percent of unbound ligand in human plasma; format: ADME, organism-based

T1 sequence (O39930 whole entry): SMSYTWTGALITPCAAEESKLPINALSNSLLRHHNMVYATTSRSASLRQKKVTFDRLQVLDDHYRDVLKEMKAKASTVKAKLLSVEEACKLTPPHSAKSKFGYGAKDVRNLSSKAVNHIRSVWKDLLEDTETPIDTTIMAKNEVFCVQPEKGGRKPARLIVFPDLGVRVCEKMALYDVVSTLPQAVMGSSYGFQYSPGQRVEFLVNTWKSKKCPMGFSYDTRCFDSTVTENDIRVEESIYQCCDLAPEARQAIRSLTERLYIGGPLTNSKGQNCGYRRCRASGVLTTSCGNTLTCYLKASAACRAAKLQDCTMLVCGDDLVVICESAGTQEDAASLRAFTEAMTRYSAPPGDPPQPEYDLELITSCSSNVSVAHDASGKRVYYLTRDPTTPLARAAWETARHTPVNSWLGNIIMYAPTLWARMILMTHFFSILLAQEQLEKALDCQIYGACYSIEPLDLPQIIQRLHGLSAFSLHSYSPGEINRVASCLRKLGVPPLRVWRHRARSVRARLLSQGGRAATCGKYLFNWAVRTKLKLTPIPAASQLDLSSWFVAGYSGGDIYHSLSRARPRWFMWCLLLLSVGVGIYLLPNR

Row | Structure (SMILES) | IC50 [3] [nM] | EC50 (Hepatitis C virus) [nM] | other results
1 | O=C(NCc1ccccc1Cl)Nc1ccsc1-c1nc(O)c(O)c(C(=O)O)n1 | 150 | 9300 | logD [1]: 0.37; IC50 [2]: 48 nM; pKa [4]: 6.6; IC50 [5]: 36 nM; IC50 [6]: 45 nM; IC50 [7]: 44 nM; IC50 [8]: 150 nM; IC50 [9]: 130 nM
2 | O=C(O)c1nc(-c2cccs2)nc(O)c1O |  |  | logD [1]: -1.95; pKa [4]: 7.7; IC50 [5]: 240 nM; IC50 [10]: 9300 nM; IC50 [11]: 92000 nM
3 | O=C(NCc1csc2ccccc12)Nc1ccsc1-c1nc(O)c(O)c(C(=O)O)n1 | 220 | 30000 | 
4 | O=C(NCc1ccccc1)Nc1ccsc1-c1nc(O)c(O)c(C(=O)O)n1 | 230 |  | 
5 | O=C(Cc1ccccc1Cl)Nc1ccsc1-c1nc(O)c(O)c(C(=O)O)n1 | 210 | 53300 | 
6 | O=C(CCc1ccccc1)Nc1ccsc1-c1nc(O)c(O)c(C(=O)O)n1 | 580 | > 50000 | 
7 | O=C(Cc1c[nH]c2ccccc12)Nc1ccsc1-c1nc(O)c(O)c(C(=O)O)n1 | 200 | > 50000 | 
8 | O=C(O)c1nc(-c2cc3ccccc3s2)nc(O)c1O | 11600 |  | 
9 | O=C(O)c1nc(C2CCCCC2)nc(O)c1O | > 50000 |  | pKa [4]: 8.7; IC50 [5]: > 25000 nM; IC50 [8]: > 50000 nM
10 | Nc1ccsc1-c1nc(C(=O)O)c(O)c(=O)[nH]1 | 1900 |  | 
11 | O=C(Nc1ccsc1-c1nc(O)c(O)c(C(=O)O)n1)OCc1ccccc1 | 290 |  | 
12 | CCCCc1nc(C(=O)O)c(O)c(=O)[nH]1 | > 50000 |  | 
13 | O=C(Cc1csc2ccccc12)Nc1ccsc1-c1nc(C(=O)O)c(O)c(=O)[nH]1 | 230 | > 50000 | 
14 | O=C(O)c1nc(Cc2ccccc2)nc(O)c1O | > 50000 |  | 
15 | O=C(O)c1nc(-c2ccco2)nc(O)c1O | 2900 |  | pKa [4]: 7.4; IC50 [5]: 240 nM; IC50 [8]: 2900 nM
16 | O=C(O)c1nc(-c2sccc2[N+](=O)[O-])n(Cc2ccccc2)c(=O)c1O | 79300 |  | 
17 | O=C(Cc1c(-c2ccccc2)[nH]c2ccccc12)Nc1ccsc1-c1nc(C(=O)O)c(O)c(=O)[nH]1 | 280 | > 50000 | 
18 | O=C(O)c1nc(-c2cnccn2)nc(O)c1O | 5300 |  | 
19 | O=C(Nc1ccsc1-c1nc(O)c(O)c(C(=O)O)n1)OCc1c(Cl)cccc1Cl | 190 | 18600 | 
20 | O=C(O)c1nc(-c2ccc([N+](=O)[O-])s2)[nH]c(=O)c1O | 16000 |  | 

Row | Structure (SMILES) | IC50 [3] [nM] | EC50 (Hepatitis C virus) [nM] | other results
21 | O=C(Nc1csc(-c2nc(C(=O)O)c(O)c(=O)[nH]2)c1)c1cccs1 | 13800 |  | 
22 | O=C(O)c1nc(-c2cc([N+](=O)[O-])cs2)nc(O)c1O | 9400 |  | 
23 | C=CCn1c(-c2sccc2[N+](=O)[O-])nc(C(=O)O)c(O)c1=O | 69300 |  | 
24 | O=C(Nc1ccsc1-c1nc(O)c(O)c(C(=O)O)n1)OCc1ccccc1Cl | 140 | 31500 | IC50 [10]: 340 nM; IC50 [11]: 900 nM
25 | O=C(Nc1ccsc1-c1nc(C(=O)O)c(O)c(=O)[nH]1)c1ccccc1 | 800 | > 50000 | 
26 | Cc1cccc(Cl)c1CNC(=O)Nc1ccsc1-c1nc(O)c(O)c(C(=O)O)n1 | 90 | 13600 | logD [1]: 0.6; Fu (Homo sapiens): 0.2%
27 | Cn1c(-c2cccs2)nc(C(=O)O)c(O)c1=O | 4200 |  | pKa [4]: 9.1; IC50 [5]: 460 nM
28 | O=C(Nc1ccsc1-c1nc(C(=O)O)c(O)c(=O)[nH]1)OCc1cccc2ccccc12 | 140 | 13600 | 
29 | Cc1ccsc1-c1nc(O)c(O)c(C(=O)O)n1 | 5600 |  | 
30 | O=C(NCCc1ccccc1)Nc1ccsc1-c1nc(O)c(O)c(C(=O)O)n1 | 620 | > 50000 | 
31 | O=C(Nc1ccsc1-c1nc(C(=O)O)c(O)c(=O)[nH]1)OCCc1ccccc1 | 460 | > 50000 | logD [1]: -0.43
32 | O=C(Cc1ccccc1)Nc1ccsc1-c1nc(O)c(O)c(C(=O)O)n1 | 380 |  | 
33 | O=C(Nc1ccccc1)Nc1ccsc1-c1nc(O)c(O)c(C(=O)O)n1 | 580 | > 50000 | 
34 | O=C(O)c1nc(-c2sccc2[N+](=O)[O-])nc(O)c1O | 680 |  | pKa [4]: 6.9; IC50 [5]: 65 nM; IC50 [8]: 680 nM
35 | O=C(O)c1nc(-c2nccs2)nc(O)c1O | 760 |  | logD [1]: -2.12; pKa [4]: 6.9; IC50 [5]: 210 nM; IC50 [10]: 2770 nM; IC50 [8]: 760 nM; IC50 [11]: 16000 nM
36 | CS(=O)(=O)c1nc(C(=O)O)c(O)c(=O)[nH]1 | 2400 |  | 
37 | Cn1c(-c2sccc2[N+](=O)[O-])nc(C(=O)O)c(O)c1=O | 8700 |  | 
38 | Cc1ccc(-c2nc(O)c(O)c(C(=O)O)n2)s1 | 48600 |  | 
39 | O=C(O)c1nc(-c2ccccc2)nc(O)c1O |  |  | pKa [4]: 8.6
40 | O=C(O)c1nc(-c2sccc2NS(=O)(=O)c2ccc3ccccc3c2)[nH]c(=O)c1O | 1420 |  | 
